# Laboratory results published in ChEMBL document CHEMBL4513216, “Probing the Open Global Health Chemical Diversity Library for Multistage-Active Starting Points for Next-Generation Antimalarials” (ACS Infect Dis, 2020).
# Assay: Toxicity liver stage against HepG2, at 10uM
# Assay type: cell-based
# Parameters: test concentration 10 uM, cell line HepG2-A16-CD81EGFP
# Details: human, HepG2-A16-CD81EGFP cells; read-out: INHIBITION
# Procedure, shortened: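 Uninfected HepG2-A16-CD81EGFP cells, 3 × 10^3 per well, 1536-well, plated on prespotted compound at 10 μM final, parasite-free screening media added to match infected plates; puromycin 10 μM positive, DMSO 0.5% negative; run in parallel with 48 h PbLuc assay at 37 °C, 5% CO2; viability by CellTiter-Glo luminescence, normalized to controls.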
row,SMILES,cytotoxicity at 10 µM [%]
1,Cc1c(CN2CCCCC2)c(O)n(CCO)c(=O)c1C#N,-1.64
2,O=C(O)Cc1cnc(-c2c(Cl)cccc2Cl)s1,2.84
3,Cc1nn(C2CCS(=O)(=O)C2)c(O)c1Cc1ccccc1 (stereo not drawn),-44.6
4,O=C(CN1C(=O)c2ccccc2C1=O)N1CCOC2(CCOCC2)C1,-5.15
5,N#CCc1ccc(NC(=O)Cn2cc(I)cn2)cc1,8.44
6,O=S(=O)(c1cnccc1N1CCN(CCO)CC1)N1CCOCC1,-8.49
7,CC(=O)c1c(O)n(C)c2ccccc12,1.64
8,CN(C)c1nccc(N2CCO[C@H]3CN(CC4CCOCC4)C[C@H]32)n1,-7.21
9,Cc1ccc(CNC(=O)CCC(=O)NCCC(C)C)o1,-9.74
10,Cc1nc(N2CCCC2)ncc1-c1cc(O)nc(N2CCCCC2)n1,10.7
11,CCC1=NC(SCC(=O)c2ccc(OC)cc2)c2cc(CC)sc2N1 (stereo not drawn),9.4
12,Cc1nn(C)c2cnn(CC(=O)NCc3ccc4c(c3)OCO4)c12,4.45
13,CSc1nc2ccsc2c(=O)n1CC(=O)N(C)c1ccccc1,-5.57
14,Cc1ccc2cnn(CCC(=O)NCc3c(C)nn(C)c3C)c2c1,-8.19
15,COc1ccccc1-c1cccc(C2CCCN(C3CCOCC3)C2)n1 (stereo not drawn),5.7
16,Cc1cc(C)c2nc(C)c(C(=O)N3CCC(CCN(C)C)CC3)cc2c1,-4.91
17,Cc1cc(Cc2ccccc2F)cc(C2CCCNC2)n1 (stereo not drawn),0.00505
18,COc1cccc(CC(=O)NCc2cnc(C)nc2C2CCCN2C)c1 (stereo not drawn),-7.47
19,O=C(c1cccnc1)N1CCCC1c1nc(O)cc(-c2ccccn2)n1 (stereo not drawn),-5.91
20,COCCC(=O)N1CCCC1c1csc(Nc2ncccn2)n1 (stereo not drawn),-4.33
21,Cc1nccn1-c1cncc(C2CCCN2Cc2ccccc2)n1 (stereo not drawn),-8.52
22,O=C(c1ccccc1Cl)N1CC[C@H](O)[C@@H](N2CCOCC2)CC1,-4.91
23,CC(NC(=O)NC1CCN(Cc2ccccn2)CC1)c1ccco1 (stereo not drawn),13.9

row,SMILES,cytotoxicity at 10 µM [%]
1,O=C(C[S+]([O-])Cc1csc(C2CCCC2)n1)NC1CCCC1 (stereo not drawn),-38.2
2,CSCC(=O)N1CCOC(c2nc(C)n[nH]2)C1 (stereo not drawn),0.986
3,CCC(C)C(=O)N(Cc1ccccn1)C1CC1 (stereo not drawn),-44.5
4,CN(c1ncc(S(N)(=O)=O)s1)C1CCc2ccccc21 (stereo not drawn),-1.62
5,COCCCN(C)S(=O)(=O)c1ccc(Cl)cc1C#N,-38
6,CCN(C)CC1CCN(S(=O)(=O)c2cc(C)c(F)cc2Cl)C1 (stereo not drawn),-8.38
7,CCS(=O)(=O)N1CCC(Nc2c(F)cc(C#N)cc2F)CC1,8.13
8,CC(NC1(CNC(=O)OC(C)(C)C)CCOCC1)c1ccccc1 (stereo not drawn),3.63
9,CN(C)C(C)(C)CNCc1c[nH]nc1-c1cc2ccccc2o1,-3.6
10,Cc1nn(C)c2ncc(S(=O)(=O)N3CCCC(C(N)=O)C3)cc12 (stereo not drawn),3.45
11,CCc1cc(CNC(=O)NCC(c2ccco2)N2CCCC2)[nH]n1 (stereo not drawn),0.238
12,CC(C)n1c(C2CCCN(CC(=O)NC(N)=O)C2)nc2ccccc21 (stereo not drawn),-7.9
13,CCC1CN(CC(=O)NCc2ccco2)CCO1 (stereo not drawn),-7.66
14,CN(CC(=O)N1CCCC1c1noc(C2CC2)n1)C1CC1 (stereo not drawn),9.62
15,O=C(C1CCCCC1)N1CCC2(CC1)OCCO2,9.77
16,CCc1nnc2n1CCN(C(=O)c1ccc(C)c(S(N)(=O)=O)c1)C2,-4.55
17,Cc1cc(F)c2c(c1)CCCN2Cc1nc2c(cnn2C)c(=O)[nH]1,1.89
18,COc1cc(C(C)=O)ccc1SCC(=O)Nc1ccccn1,11.7
19,O=C(c1coc2ccccc12)N1CCS(=O)(=O)CC1,2.64
20,NC(=O)c1ccc(OCCC(=O)NC2CCc3c(F)cccc32)cc1 (stereo not drawn),2.02
21,CC(NCC1CCN(CCO)CC1)c1ccc(C(F)(F)F)cc1 (stereo not drawn),-7.28
22,O=C(NC1(c2nccs2)CCCC1)c1cc(C2CC2)on1,6.65
23,Cn1ccnc1COc1ccc(CSc2nnnn2C2CC2)cc1,-0.146

row,SMILES,cytotoxicity at 10 µM [%]
1,Cc1cc(C(=O)N2CCCC(c3nncn3C)C2)no1 (stereo not drawn),0.541
2,Cc1cnn(CCNCc2c(C)nn(CCO)c2C)c1,6.35
3,CC(C(=O)NCC1(c2c(F)cccc2F)CCCC1)S(C)(=O)=O (stereo not drawn),8.14
4,Cc1cc(C(=O)NCCN2CCC(C)CC2)nn1C(C)(C)C,13.3
5,COc1ccnc(NC(=O)CSCc2cccnc2)c1,-47.2
6,Cc1ncsc1C(=O)N(C)Cc1ccc(Br)o1,-39.3
7,Cc1ccc(OCC(=O)NCC(C)C)nc1,-18.3
8,CCS(=O)(=O)N1CCCn2nnc(Cn3cccc3)c2C1,9.77
9,CS(=O)(=O)NCc1nnc2n1CCN(Cc1ccccn1)C2,-75.5
10,CCOCC1CN(Cc2cnn(C)c2)Cc2ncn(C)c21 (stereo not drawn),-79.2
11,COc1ccc(-c2cn([C@H](CO)CC(C)C)nn2)cn1,-2.03
12,O=C(NC1CCNC1)C1(N2CCCCC2)Cc2ccccc2C1 (stereo not drawn),-5.76
13,COc1ccc(C2CC(=O)NCc3nc4ccccn4c32)cn1 (stereo not drawn),-3.95
14,Cc1ncc2c(c1CNC(=O)C1(C)CCCCO1)CCNC2 (stereo not drawn),-27.9
15,FC(F)(F)c1ccc(-c2n[nH]c3c2CN(CC2CCOC2)CC3)cc1 (stereo not drawn),-52.1
16,CCN(Cc1nc(COC)no1)C(=O)CCn1c(C)cc2ccccc21,-0.0679
17,CCn1c(C2CCCN(S(=O)(=O)C3CC3)C2)nn(CCN(C)C)c1=O (stereo not drawn),0.522
18,CSCCCNC(=O)C1CCC(=O)N(C2CCCC2)C1 (stereo not drawn),-11.1
19,O=C1CC[C@@H](CN(Cc2ccncc2)Cc2nc(CC3CC3)no2)N1,3.86
20,CC(C)Oc1cc(N2C[C@H](C3CC3)[C@@H](N)C2)nc(N)n1,-4.75
21,CC1(C)Cc2nc(C(C)(C)C)ncc2C(NC(=O)CN)C1 (stereo not drawn),-6.55
22,O=C(CCc1cn[nH]c1)N1C[C@@H](CN2CCCCCC2)[C@@H](CO)C1,2.62
23,CCSCCNC(=O)Nc1cc(C(=O)N2CCOCC2)ccc1Cl,-55.2

row,SMILES,cytotoxicity at 10 µM [%]
1,COc1ccc(C2CC(=O)NCc3nc(N(C)C)sc32)c(O)c1 (stereo not drawn),3.3
2,CSc1ncc(CNC(C)c2cnn(-c3ccccc3)c2C)cn1 (stereo not drawn),-3.63
3,COc1cccc(-c2n[nH]c3c2CN(C(=O)c2cc(C)n(C)n2)CC3)c1,-0.159
4,COc1ccccc1CCN1CCCC(CN(C)Cc2cc(C)n[nH]2)C1 (stereo not drawn),-4.52
5,CCCN1CCN(Cc2cccc(OCC(N)=O)c2)[C@H]2CS(=O)(=O)C[C@H]21,2.77
6,Cc1cc(C)nc(N2CCN(C(=O)c3ccc(C4CCCO4)s3)CC2)n1 (stereo not drawn),9.07
7,O=C(c1ccon1)N1CCc2ncnc(NCc3cccnc3)c2CC1,-1.9
8,CC(c1ccccn1)N(C)Cc1ccc(CCC(C)(C)O)cc1 (stereo not drawn),1.82
9,NCC1CCN(c2nc(C3CCCC3)nc3c2CCNCC3)C1 (stereo not drawn),16.1
10,CN1CCCCC1CCC(=O)NCCSc1cnn[nH]1 (stereo not drawn),0.00194
11,O=C(O)C(c1ccc2[nH]ccc2c1)N1CCOCC1 (stereo not drawn),13.1
12,COC(=O)c1ccc(N2CCN(C(=O)c3ccc(=O)n(C)c3)CC2)cc1,-43.9
13,Cc1cc(N2CCC(c3ncc[nH]3)CC2)nc(N)n1,-7.54
14,FC(F)(F)COc1cccc(-c2nc3c([nH]2)CCNC3)c1,4.5
15,CCN(Cc1nc(COC)no1)Cc1cccnc1NC(=O)C(C)(C)C,-47.9
16,Cc1cccc(N2CCC(N3CCCC4(CN(C)C(=O)O4)C3)CC2)c1C (stereo not drawn),-12.8
17,COc1ccc(C(=O)N2C[C@@H](CN3CCCCC3)[C@@H](CO)C2)cc1Cl,-0.703
18,CCOC(=O)c1c(NC(=O)C2CCN(C(C)=O)CC2)sc(C)c1CC,10.9
19,CCOc1ccc(CC(=O)N2CCCC2c2cc(C)on2)cc1 (stereo not drawn),-46
20,CCCC1(CO)CCCN(C(=O)CNC(C)=O)C1 (stereo not drawn),3.43
21,CC(C)c1nccn1CCCNC(=O)c1ccc(-c2cccnc2)nc1,-11.8
22,CN(C)Cc1ccc(C2CCCCN2C(=O)c2cc(C3CC3)n[nH]2)cc1 (stereo not drawn),-9.09
23,CC(CCN1CCn2nc(CNC(=O)N(C)C)cc2C1)c1ccccc1 (stereo not drawn),-11.8

row,SMILES,cytotoxicity at 10 µM [%]
1,Cc1nc(C2CCN(C(=O)CO)CC2)cc(N2CCOCC2)n1,-12.2
2,Cc1nc(CN2CCCC2c2nc(C(C)C)no2)cs1 (stereo not drawn),-9.7
3,CC(C)c1cc(NCC(O)CO)n2nccc2n1 (stereo not drawn),-24.8
4,CCc1c(O)n(C(C)CC)c(SCC(=O)c2ccccc2)nc1=O (stereo not drawn),-2.11
5,O=C(CN1CCOC(CNc2cccnn2)C1)NCc1cccs1 (stereo not drawn),-14
6,CC(C)(O)CN1CCN(C(=O)c2ccc(Cl)c3cccnc23)CC1,-9.19
7,Cc1cnn(C2CN(CC(=O)Nc3cccnc3)C2)c1,-8.11
8,COCCOc1ccccc1C(=O)N1CCCCC1c1nccs1 (stereo not drawn),0.642
9,CC(=O)N1CCN(C(=O)CN2CCc3c(ncn3C3CC3)C2)CC1,3.3
10,Cc1nn(C)cc1S(=O)(=O)NCC(c1ccccc1)N1CCCCCC1 (stereo not drawn),-13.6
11,Cn1ccnc1CN1CCC2(CC1)COCCN(S(C)(=O)=O)C2,3.39
12,CCOCC1CN(C)Cc2cnn(CC3CCCC3)c21 (stereo not drawn),-9.7
13,CNC(=O)C1Cn2ccnc2C2(CCN(Cc3ccncc3)CC2)O1 (stereo not drawn),-74.9
14,Cn1cnc2c1C(COCC1CCOCC1)CN(Cc1ccccn1)C2 (stereo not drawn),-78.2
15,CN1CCN(Cc2cccnc2)C2(CCN(c3ncccn3)C2)C1=O (stereo not drawn),1.31
16,O=C(c1cccc(F)c1)N1CCCC1c1ncc2c(n1)CCNC2 (stereo not drawn),-12.2
17,Cc1nc(N2CCOCC2)nc2c1COCC21CCN(CC2CC2)C1 (stereo not drawn),-116
18,Cc1ccc(CN2CCOC3(CCN(CC4CCOC4)CC3)C2)cc1 (stereo not drawn),-117
19,COCCN1CCN(Cc2c(C)noc2C)Cc2cccnc21,-70.1
20,Cc1ccc2c(n1)N(Cc1ccncc1)CCN(S(C)(=O)=O)C2,-77.2
21,Cc1cnc(NS(=O)(=O)c2ccccc2)s1,-2.56
